For one molecule, Cp(f) results are on record in ChEMBL document CHEMBL3259739, “Synthesis and structure-activity relationship of trisubstituted thiazoles as Cdc7 kinase inhibitors” (Eur J Med Chem, 2014).

The subject of this data set is Plasma. As to the kind of experiment: Unbound plasma concentration in NCR nude mouse xenografted with human HCT116 cells at 150 mg/kg, iv after 6 hrs. Type of data set: ADME, organism-based, HCT-116. Also noted: dose 150 mg/kg, route intravenous. The settings on record: in vivo. Summed up: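 HCT-116 xenograft NCR/nu mice (three per group) were given a single iv dose in 20% HPbCD, 1% HPMC, 1% PluronicF68, pH7 at 10 mg/ml. Plasma collected at the time points was measured by LC/MS. Values were converted to unbound concentrations using percent plasma protein binding in mouse serum.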
(In general: In xenograft studies the graft and the host belong to different species.)

`NC(=O)c1sc(-c2ccnc(N)n2)nc1-c1ccc(Cl)cc1Cl`: the Cp(f) was > 1000 nM.
